# m5-HT2A agonist: mouse HTR2A agonism via beta-arrestin recruitment | P35363 | CHO-K1 mHTR2A beta-arrestin complementation, luminescence; percent of 30 µM serotonin response | activation, % at 7.6 µM | 360,000 tested, 0.66% active;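 active = activation above a run cutoff, the mean activation of all tested compounds plus 3 SD, cut at about 14% in these data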;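 also: 0% = plate median of compound wells and 100% = 30 µM serotonin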
# Target sequence (P35363 whole entry, looked up): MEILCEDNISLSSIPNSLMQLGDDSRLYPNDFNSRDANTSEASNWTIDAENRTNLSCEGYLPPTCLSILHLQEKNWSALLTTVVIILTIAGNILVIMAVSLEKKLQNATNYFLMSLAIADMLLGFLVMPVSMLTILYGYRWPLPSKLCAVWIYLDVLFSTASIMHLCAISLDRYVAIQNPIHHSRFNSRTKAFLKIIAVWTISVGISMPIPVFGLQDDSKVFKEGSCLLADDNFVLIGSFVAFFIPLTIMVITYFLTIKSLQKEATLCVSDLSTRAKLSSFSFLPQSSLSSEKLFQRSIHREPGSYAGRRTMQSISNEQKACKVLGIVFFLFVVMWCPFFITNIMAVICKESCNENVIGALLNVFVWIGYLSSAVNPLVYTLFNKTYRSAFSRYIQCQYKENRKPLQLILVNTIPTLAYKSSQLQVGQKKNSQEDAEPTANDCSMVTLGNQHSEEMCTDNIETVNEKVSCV
# VIM-2 inhibitor: blocks Pseudomonas aeruginosa VIM-2 metallo-beta-lactamase | purified VIM-2, nitrocefin hydrolysis, epi-absorbance fluorescence | inhibition, % at 5.6 µM | 290,000 tested, 0.89% active;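 active = inhibition above the mean of all tested compounds plus 3 SD, cutoff set per screening run, cut at about 7.5% in these data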;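 also: red hydrolysis product quenches plate fluorescence so inhibitors raise well fluorescence; 0% = enzyme with DMSO and 100% = DMSO without enzyme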
# dFosB activator: activators of mouse delta FosB homodimer | P13346 | purified delta FosB, TAMRA-CDK5 oligo fluorescence polarization; percent of positive-control signal above neutral wells | 340,000 tested, 0.99% active | activation, % at 25 µM;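 active = mean activation above about 17%, with every replicate also reaching it, limit read from the data, passing the limit was not always enough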
# Target sequence (P13346 whole entry, looked up): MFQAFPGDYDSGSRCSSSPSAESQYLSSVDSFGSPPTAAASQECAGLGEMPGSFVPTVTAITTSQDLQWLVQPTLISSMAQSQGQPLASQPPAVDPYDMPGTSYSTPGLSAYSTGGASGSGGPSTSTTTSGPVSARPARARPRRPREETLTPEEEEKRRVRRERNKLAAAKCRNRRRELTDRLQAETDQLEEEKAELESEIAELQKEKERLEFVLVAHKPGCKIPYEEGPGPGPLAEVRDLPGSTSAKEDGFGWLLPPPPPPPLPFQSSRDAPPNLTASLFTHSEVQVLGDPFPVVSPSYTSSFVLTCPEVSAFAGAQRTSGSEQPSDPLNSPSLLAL
# IMP-1 inh-1: blocks Pseudomonas aeruginosa IMP-1 metallo-beta-lactamase; 290,000 tested, 0.45% active; purified IMP-1, nitrocefin hydrolysis, epi-absorbance fluorescence; inhibition, % at 5.6 µM;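 active = inhibition above the mean plus 3 SD of all compounds in the same screening run, cut at about 4.5% in these data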;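 also: 0% = IMP-1 with DMSO and 100% = DMSO wells lacking enzyme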
#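 System: Purified IMP-1 | Read-out basis: Percent enzyme inhibition | Controls: IMP-1 with DMSO as 0%, enzyme-free DMSO as 100% | Replicates: One well per compound | Doses: 5.6 µM nominal single concentration | Detection: Epi-absorbance fluorescence, 480 nm excitation, 530 nm emission | Incubation: 25 °C, 15 min preincubation, 25 min reaction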
# IMP-1 inh-2: blocks IMP-1 metallo-beta-lactamase in VIM-2 selectivity screen | inhibition, % at 5.6 µM | shares compounds with VIM-2 inhibitor | 1,300 tested, under 10 active | purified IMP-1, nitrocefin hydrolysis, epi-absorbance fluorescence | AID 1856; call rule not given here;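 also: 0% = enzyme with vehicle and 100% = vehicle without enzyme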
# VIM-2 FRET ctr: VIM-2 FRET inhibition, artifact counter-screen; shares compounds with VIM-2 inhibitor; purified VIM-2, CCF2 FRET substrate hydrolysis; inhibition, % at 5.6 µM; 1,300 tested, 23% active; AID 1857;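 active = inhibition above the mean of all tested compounds plus 3 SD, cut at about 19% in these data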;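 also: 0% = VIM-2 plus DMSO and 100% = no enzyme wells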
# TEM-1 counter: selectivity counter-screen for VIM-2 inhibitors: E. coli TEM-1 inhibitors | shares compounds with VIM-2 inhibitor | Purified TEM-1, nitrocefin hydrolysis, epi-absorbance fluorescence | inhibition, % at 5.6 µM | 1,300 tested, 3% active | AID 1866;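 active = inhibition above that campaign's mean inhibition plus 3 SD, cut at about 0.46% in these data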;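 also: 0% = TEM-1 with DMSO and 100% = TEM-1 with 100 µM potassium clavulanate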
# VIM-2 confirm 2: confirmation of P. aeruginosa VIM-2 metallo-beta-lactamase inhibitors; shares compounds with VIM-2 inhibitor; inhibition, % at 5.6 µM; 1,300 tested, 96% active; purified VIM-2, nitrocefin hydrolysis, epi-absorbance;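 active = inhibition of the VIM-2 beta-lactamase enzyme above about 11% from the earlier first-round screen, limit read from the data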;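 also: 0% = VIM-2 with DMSO and 100% = buffer wells without enzyme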
# The depositor's hits bear a star; nt = no result given. Shown are actives, neighbours in structure and some others; about 2.5% of the full set was active somewhere.
SMILES,m5-HT2A agonist,VIM-2 inhibitor,dFosB activator,IMP-1 inh-1,IMP-1 inh-2,VIM-2 FRET ctr,TEM-1 counter,VIM-2 confirm 2
COc1ncnc2c1ncn2CCCN(CCCc1ccccc1)CCCn1cnc2c(OC)ncnc21,-2.1,nt,nt,nt,nt,nt,nt,nt
O=C(O)c1c(C(=O)O)c(-c2ccc(Br)cc2)n2c1CSC2,4.7,43.2*,-2.9,1.2,-0.2,68.0*,-6.2,50.2*
CCCN1CCN(C(=O)Cn2nc(CC)n3c(cc4sccc43)c2=O)CC1,3.0,33.0*,-0.8,-1.5,-2.4,0.3,-6.6,38.7*
CCN=C1S/C(=C/c2ccc(-c3ccc(Cl)cc3C(=O)O)o2)C(=O)N1CC,-2.1,13.3*,-5.3,2.3,-2.9,18.8*,-6.9,16.3*
CCN(CC)CCNC(=O)c1cc2c(=O)n(CC)c3ccccc3c2s1,-8.0,13.6*,-40.8,-3.5,-2.5,-1.1,-4.2,20.6*
O=S(=O)(c1cccc(S(=O)(=O)N2CCC(N3CCCCC3)CC2)c1)N1CCOCC1,nt,0.0,nt,-2.4,nt,nt,nt,nt
COc1ccc(Nc2ncnc3ccccc23)c(OC)c1,1.9,-5.1,0.2,-2.5,nt,nt,nt,nt
CN1CCN(c2ccc(-c3ccc4ccccc4n3)cc2)CC1,-8.3,68.2*,3.8,-1.9,-2.1,2.9,-5.0,80.8*
CCOC(=O)c1c(C)n(-c2ccc(C)cc2)c2ccc(OCC(O)CN3CCN(C)CC3)cc12 (stereo not drawn),-8.2,15.2*,-19.4,-1.4,-3.3,-0.9,-6.2,26.4*
O=C(Cn1nnc(-c2ccccc2)n1)Nc1cccc(S(=O)(=O)N2CCOCC2)c1,2.4,nt,-4.0,nt,nt,nt,nt,nt
CCc1nnc2c(NCCc3ccc(OC)c(OC)c3)nc3ccccc3n12,-0.2,14.7*,1.0,-1.9,-2.1,0.2,-3.7,20.6*
CC1Sc2ccc(C(=O)NCc3cccc(C(F)(F)F)c3)cc2NC1=O (stereo not drawn),3.6,nt,-2.9,nt,nt,nt,nt,nt
CCn1c(=O)c2cc(C(=O)NCCN(C)C)sc2c2ccccc21,-4.4,12.9*,-16.0,-0.9,-1.9,0.9,-4.8,20.0*
CC(O)CNc1ccc(-c2nn(C)c(=O)c3ccccc23)cc1[N+](=O)[O-] (stereo not drawn),2.8,19.4*,-6.5,-2.2,-3.0,-1.4,-5.5,39.1*
O=C(CSc1nnnn1-c1cccc(F)c1)NC1CCCCC1,7.2,nt,2.3,nt,nt,nt,nt,nt
CCC[C@@H](CNC)NC[C@H](Cc1ccccc1)NCCCCc1ccccc1,-2.3,55.6*,4.2,-1.7,-3.3,0.6,-6.7,65.8*
CN(/N=C/c1cccc(Br)c1)C1=NS(=O)(=O)c2ccccc21,8.5,16.4*,-12.5,-1.8,-3.2,-2.6,-8.1,22.5*
C[C@@H]1CN([C@@H](C)CO)C(=O)CCCn2nncc2CO[C@H]1CN(C)C(=O)OCc1ccccc1,0.1,nt,nt,nt,nt,nt,nt,nt
OC(COc1ccc(Cl)cc1)CN1CCN(c2ccccn2)CC1 (stereo not drawn),5.9,nt,-3.5,nt,nt,nt,nt,nt
CCN(CC(=O)Nc1ccccc1C(F)(F)F)C(=O)C1CC(=O)N(Cc2ccccc2)C1 (stereo not drawn),-6.5,nt,1.4,nt,nt,nt,nt,nt
O=C(N/N=C1/SCC(=O)N1Cc1ccco1)c1ccccc1F,-0.5,-5.4,-1.9,-2.0,nt,nt,nt,nt
COCCNC(=O)C1CCCN(C(=O)c2nc3ccccc3s2)CC1 (stereo not drawn),0.8,nt,nt,nt,nt,nt,nt,nt
C[C@@H]1CN([C@H](C)CO)C(=O)CCCn2nncc2CO[C@H]1CN(C)C(=O)c1ccncc1,-7.7,nt,nt,nt,nt,nt,nt,nt
CCN1CCN(CC(O)COc2ccc3c(C)cc(=O)oc3c2)CC1 (stereo not drawn),-1.6,15.5*,-12.4,0.1,-3.6,1.0,-6.5,23.4*
CCOC(=O)c1cnc2c(cnn2C)c1NCCCn1ccnc1,-0.9,74.5*,-18.0,-0.6,-2.7,-9.6,-4.0,80.8*
SMILES,m5-HT2A agonist,VIM-2 inhibitor,dFosB activator,IMP-1 inh-1,IMP-1 inh-2,VIM-2 FRET ctr,TEM-1 counter,VIM-2 confirm 2
c1ccc(-c2nccc(-c3ccco3)n2)nc1,5.4,33.6*,3.2,-0.8,-5.1,-19.7,-6.8,29.8*
O=C(O)c1[nH]c2ccc(Br)cc2c1CCN1C(=O)c2cccc([N+](=O)[O-])c2C1=O,2.1,60.6*,-10.5,-2.4,-3.0,79.2*,-7.4,68.4*
c1ccc(COc2ncnc3c2ncn3CCCNCCN2CCOCC2)cc1,-2.3,nt,-4.5,nt,nt,nt,nt,nt
CCOC(=O)c1ccc(NC(=O)c2nc[nH]c2C(=O)N[C@@H](CC(C)C)C(=O)OC(C)(C)C)cc1,3.9,nt,-4.9,nt,nt,nt,nt,nt
CC[C@@H](NCCCn1ccc(NC(=O)OCc2ccccc2)nc1=O)c1ccccc1,-4.4,nt,nt,nt,nt,nt,nt,nt
COc1cc(CC(=O)OCC(=O)NC2CCCCC2C)cc(OC)c1OC (stereo not drawn),6.2,nt,6.5,nt,nt,nt,nt,nt
COc1ccccc1N1CC(O)=C(c2nc3ccccc3c(=O)[nH]2)C1=N,-11.5,14.7*,-8.5,-3.1,-3.7,-5.8,-9.1,23.3*
Cc1nc(C)c(/C(O)=C/c2nc3ccccc3oc2=O)s1,12.4,18.7*,7.4,-3.9,-2.5,10.8,-5.7,2.0
COc1ccc2c(c1)c(=O)oc1cc3oc(C)c(C)c3cc12,nt,-5.1,nt,0.5,nt,nt,nt,nt
CCOC(=O)c1c(C)[nH]c(C(=O)Nc2cc(OCC)c(N3CCOCC3)cc2OCC)c1C,1.2,nt,-3.4,nt,nt,nt,nt,nt
CCOC(=O)c1c(C)n(C)c2ccc(OCC(O)Cn3c(C)nc4ccccc43)cc12 (stereo not drawn),-0.8,-1.7,10.7,-5.9,nt,nt,nt,nt
Cc1ccc(NC(=O)Cc2ccc(Cl)cc2)nc1,-1.7,nt,-8.3,nt,nt,nt,nt,nt
O=C(NCCN1CCOCC1)c1cccn2c(=O)c3c4c(sc3nc12)CCCC4,nt,16.8*,nt,-1.1,-3.4,-0.7,-7.6,47.0*
O=C(O)CC/C(=C\c1ccc(N2CCOCC2)c([N+](=O)[O-])c1)c1nc2ccccc2s1,-5.1,-0.3,0.4,-0.1,nt,nt,nt,nt
Cc1nc2ccccc2c2oc(C(=O)NCCCN3CC(C)CC(C)C3)cc12 (stereo not drawn),0.6,15.2*,-25.5,-2.3,-2.4,0.8,-6.1,24.1*
O=C(COc1ccc2c3c(c(=O)oc2c1)CCC3)NCc1ccncc1,4.5,28.8*,-18.6,-2.4,-2.8,-3.3,-3.6,38.8*
Cc1cc(=O)oc2cc(OCC(=O)NCc3ccncc3)ccc12,3.3,2.5,1.2,-3.2,nt,nt,nt,nt
CC1(C(=O)NCc2ccccc2)Cc2c(-c3ccc4c(c3)OCO4)ccnc2O1 (stereo not drawn),1.1,nt,nt,nt,nt,nt,nt,nt
Cc1[nH]c(=S)c(C#N)c(C)c1C(=O)Nc1ccccc1,2.3,-4.5,-0.4,-3.3,nt,nt,nt,nt
CCN(CC)CCCNC(=O)C1CCN(c2ncnc3c2sc2cccc(F)c23)CC1,-5.5,26.6*,-39.9,1.7,-0.5,9.9,-6.0,38.8*
S=c1[nH]nc(Cn2c(-c3ccccn3)nc3ccccc32)n1-c1ccc2c(c1)OCCO2,-0.7,23.2*,-5.5,-2.0,-2.6,48.5*,-5.0,31.4*
COc1ccc(Nc2nc(N3CCCC3)nc3ccccc23)c(OC)c1,-5.4,31.0*,38.7*,-0.6,-2.4,1.1,-6.3,42.9*
Cc1ccc2nc(NC(=O)CN3C(=O)C4CC=CCC4C3=O)sc2c1 (stereo not drawn),3.9,0.3,-10.9,-2.0,nt,nt,nt,nt
